Source: ChEMBL document CHEMBL1221356, “Synthesis and evaluation of antimigratory and antiproliferative activities of lipid-linked [13]-macro-dilactones” (Bioorg Med Chem Lett, 2010)
≈ marks a conversion by molar mass, not a printed value. Calls of active or inactive are those of the source. The calls are words filed in the database; no cut-off is given here.

Legend:
[1] = system: BT-20; experiment: Antimigratory activity against human BT20 cells assessed as mean rate of migration after 48 hrs by wound closure assay; format: functional
Outline: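 Kinetic wound-closure assay in confluent BT-20 monolayers grown in MEM with 10% FBS, wounded 30 min after addition of a range of concentrations or DMSO. Wound area measured from digital images at 3–72 h post-wounding.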

[2] = system: MDA-MB-435; experiment: Antimigratory activity against human MDA-MB-435 cells assessed as mean rate of migration by wound closure assay; format: functional, cell-based
Outline: (§1)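 Screening scratch-wound assay on confluent monolayers in 24-well plates. Medium changed to fresh medium with 100 µM compound or 1% DMSO; wounds of 0.5–1.0 mm2 scraped with a micropipet tip 30 min later. Scored closed/open by inverted microscopy every 12 h for 72 h; antimigratory if wound remained open after DMSO controls closed. Trypan blue exclusion at end. Culture at 37 °C, 5% CO2.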

[3] = system: MDCK; experiment: Antimigratory activity against MDCK cells assessed as mean rate of migration by wound closure assay; format: functional, cell-based; settings: Canis lupus familiaris; outline: as §1
[4] = system: T47D; experiment: Antimigratory activity against human T47D cells assessed as mean rate of migration by wound closure assay; format: functional, cell-based; outline: as §1
[5] = Therapeutic index, ratio of MLC for humanBT20 cells to MIC for BT20 cells; format: cell-based, BT-20; settings: human, read-out: TI
[6] = system: BT-20; experiment: Antiproliferative activity against human BT20 cells assessed as reduction in cell number after 48 hrs by […] assay; format: functional; settings: for MIC: Homo sapiens, 48 h
Outline: (§2)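 BT-20 cells, 5,000/well, grown 24 h at 37 °C, 5% CO2 before treatment with a range of concentrations or 1% DMSO for 48 h. Cell number by WST-8 tetrazolium absorbance at 450 nm after 3 h, versus an initial plate read at time of dosing. Four wells per experiment, three independent experiments. IC50 fitted from 48 h mean cell numbers. MIC is significant reduction versus control (t-test).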

[7] = system: BT-20; experiment: Antiproliferative activity against human BT20 cells assessed as after 48 hrs by […]; format: functional, cell-based; settings: BT-20, 48 h; outline: as §2
[8] = system: BT-20; experiment: Activity against human BT20 cells by trypan blue exclusion assay

Row | SMILES | MIC [1] | Activity [2] | Activity [3] | Activity [4] | selectivity ratio [5] | MLC [6] | MIC [6] | IC50 [7] | MLC [8]
1 | CCCCCCCCO[C@H]1O[C@@H]2COC(=O)CC/C=C/CCC(=O)O[C@H]2[C@H](OC)[C@H]1OC | 75 µM (≈ 34.2 µg/mL) | Active | Active | inactive | 6 | 300 µM (≈ 137 µg/mL) | 50 µM (≈ 22.8 µg/mL) | 91.4 µM | 125 µM (≈ 57.1 µg/mL)
2 | CCCCCCCCO[C@H]1O[C@@H]2COC(=O)CC/C=C/CCC(=O)O[C@H]2[C@H](OCc2ccccc2)[C@H]1OCc1ccccc1 | – | Active | Active | inactive | 30 | 300 µM (≈ 183 µg/mL) | 10 µM (≈ 6.09 µg/mL) | 85.1 µM | –
3 | CCCCCCCCO[C@H]1O[C@@H]2COC(=O)CCCCCCC(=O)O[C@H]2[C@H](O)[C@H]1O | 50 µM (≈ 21.5 µg/mL) | Active | Active | inactive | 5 | 50 µM (≈ 21.5 µg/mL) | 10 µM (≈ 4.31 µg/mL) | 38.1 µM | 75 µM (≈ 32.3 µg/mL)
4 | CCCCCCCCO[C@H]1O[C@H](CO)[C@@H](O)[C@H](OCc2ccccc2)[C@H]1OCc1ccccc1 | – | – | – | – | 3 | 75 µM (≈ 35.4 µg/mL) | 25 µM (≈ 11.8 µg/mL) | 52.9 µM | –
5 | CCCCCCCCO[C@@H]1O[C@H](CO)[C@@H](O)[C@H](OCc2ccccc2)[C@H]1OCc1ccccc1 | – | – | – | – | 4 | 100 µM (≈ 47.3 µg/mL) | 25 µM (≈ 11.8 µg/mL) | 61.1 µM | –
6 | CCCCCCCCO[C@H]1O[C@@H]2COC(c3ccccc3)O[C@H]2[C@H](O)[C@H]1O (stereo partly specified) | – | Active | Active | inactive | 7.5 | 75 µM (≈ 28.5 µg/mL) | 10 µM (≈ 3.8 µg/mL) | 47.1 µM | –
7 | CCCCCCCCO[C@H]1O[C@@H]2COC(=O)CC[C@H]3O[C@@H]3CCC(=O)O[C@H]2[C@H](O)[C@H]1O | 50 µM (≈ 22.2 µg/mL) | Active | Active | inactive | > 6 | >300 µM | 50 µM (≈ 22.2 µg/mL) | 107 µM | 125 µM (≈ 55.6 µg/mL)
8 | CCCCCCCCO[C@@H]1O[C@@H]2COC(c3ccccc3)O[C@H]2[C@H](O)[C@H]1O (stereo partly specified) | – | Active | Active | inactive | 6 | 300 µM (≈ 114 µg/mL) | 50 µM (≈ 19 µg/mL) | 72.1 µM | –
